How the values were obtained:
human C5 [1] = target: T1, human C5 (Homo sapiens, UniProt P01031); assay: Ex vivo human whole blood assay; format: cell-based; details: summary statement
How it was run: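 Fresh blood from healthy volunteers, anticoagulated with lepirudin at 50 μg/mL. Pre-treated with test compound (1 nM to 1 μM) for 30 min at 37 °C, then stimulated with E. coli O111:B4 LPS at 200 ng/mL for 24 h at 37 °C. Centrifuged at 2000×g for 10 min at 4 °C; plasma C5a quantified by commercial ELISA. Concentration–response format.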

human C5 [2] = target: T1, human C5; details: ref Hoarty et al. [2015]; Ricardo et al. [2017]; cited from earlier work
rodent C5 = details: ref Hoarty et al. [2015]; Ricardo et al. [2017]; cited from earlier work
C5b = details: prevents assembly of the MAC; ref Yee et al. [2015]; cited from earlier work
C5 = details: background statement, reference not given; cited from earlier work

T1 sequence (P01031 19-673 limits assumed): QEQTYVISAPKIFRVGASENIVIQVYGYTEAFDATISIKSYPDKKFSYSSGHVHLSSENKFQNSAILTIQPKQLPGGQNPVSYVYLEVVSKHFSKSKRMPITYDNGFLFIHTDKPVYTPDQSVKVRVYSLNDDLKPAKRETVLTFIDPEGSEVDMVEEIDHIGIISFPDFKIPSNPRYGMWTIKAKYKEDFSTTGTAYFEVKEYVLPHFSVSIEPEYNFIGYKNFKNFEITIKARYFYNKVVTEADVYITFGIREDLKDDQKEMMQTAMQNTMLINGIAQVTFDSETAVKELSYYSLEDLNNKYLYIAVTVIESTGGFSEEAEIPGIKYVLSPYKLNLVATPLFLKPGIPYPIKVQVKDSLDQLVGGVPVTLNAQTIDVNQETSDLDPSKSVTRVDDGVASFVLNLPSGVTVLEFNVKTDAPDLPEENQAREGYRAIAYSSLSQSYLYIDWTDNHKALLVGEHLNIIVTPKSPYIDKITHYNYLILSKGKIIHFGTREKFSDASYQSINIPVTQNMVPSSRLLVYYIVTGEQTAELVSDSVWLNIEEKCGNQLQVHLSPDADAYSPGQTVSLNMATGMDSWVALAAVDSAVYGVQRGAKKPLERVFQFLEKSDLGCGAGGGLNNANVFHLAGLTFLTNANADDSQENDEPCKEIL
T1 sequence (P01031 678-1676 limits assumed): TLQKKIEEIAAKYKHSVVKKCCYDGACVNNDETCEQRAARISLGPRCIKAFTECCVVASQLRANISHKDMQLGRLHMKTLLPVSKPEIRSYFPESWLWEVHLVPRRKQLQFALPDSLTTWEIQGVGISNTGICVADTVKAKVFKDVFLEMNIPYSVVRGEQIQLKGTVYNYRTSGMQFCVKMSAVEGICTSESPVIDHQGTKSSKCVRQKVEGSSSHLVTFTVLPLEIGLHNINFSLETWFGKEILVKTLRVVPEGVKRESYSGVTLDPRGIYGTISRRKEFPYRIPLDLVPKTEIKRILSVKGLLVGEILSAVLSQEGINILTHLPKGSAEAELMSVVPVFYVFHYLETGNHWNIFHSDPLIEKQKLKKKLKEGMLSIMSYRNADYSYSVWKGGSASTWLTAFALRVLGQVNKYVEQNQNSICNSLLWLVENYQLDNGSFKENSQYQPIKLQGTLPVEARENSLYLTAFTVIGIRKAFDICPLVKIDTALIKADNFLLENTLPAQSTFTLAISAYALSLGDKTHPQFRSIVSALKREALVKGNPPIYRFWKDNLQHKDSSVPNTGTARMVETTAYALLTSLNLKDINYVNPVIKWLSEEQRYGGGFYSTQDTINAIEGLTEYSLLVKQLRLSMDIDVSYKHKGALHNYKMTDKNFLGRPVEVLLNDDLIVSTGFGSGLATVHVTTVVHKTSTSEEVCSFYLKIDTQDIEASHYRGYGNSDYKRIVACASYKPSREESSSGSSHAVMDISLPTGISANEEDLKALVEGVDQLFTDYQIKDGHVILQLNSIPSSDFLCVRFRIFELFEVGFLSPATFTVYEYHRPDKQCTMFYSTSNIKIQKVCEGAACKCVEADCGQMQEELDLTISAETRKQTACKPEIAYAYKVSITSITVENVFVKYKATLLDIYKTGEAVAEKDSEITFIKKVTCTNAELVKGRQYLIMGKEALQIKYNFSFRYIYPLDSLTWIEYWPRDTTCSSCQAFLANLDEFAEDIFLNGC

LPS-induced C5a production from human blood (human C5 [1]): blocks LPS-induced C5a production
Substance: zilucoplan
human C5 cleavage (human C5 [2]): does bind and inhibit human C5 cleavage
rodent C5 cleavage (rodent C5): little to no effect
binding to C5b; C5b binding to C6 (C5b): binds to C5b, thereby competitively inhibiting C5b binding to C6
C5 cleavage (C5): inhibit C5 cleavage
